Test results from ChEMBL document CHEMBL3352485 (J Med Chem, 2014).
Activity calls are given as the source filed them. The rule behind the calls is not given here. Where a SMILES comes first, the peptide text is derived from it. [ ]: non-standard residue; d: D form. Arg(Me) = CNC(=N)NCCC[C@H](N)C(=O)O; azaGly = NNC(=O)O

What was measured:
KiSS-1 receptor [1] = biological target: T1, KiSS-1 receptor (Homo sapiens, UniProt Q969F8); experiment: Agonist activity at human KISS1R transfected in CHO cells assessed as intracellular calcium flux after 24 hrs by functional FLIPR assay; format: cell-based
T1 sequence (Q969F8 whole entry): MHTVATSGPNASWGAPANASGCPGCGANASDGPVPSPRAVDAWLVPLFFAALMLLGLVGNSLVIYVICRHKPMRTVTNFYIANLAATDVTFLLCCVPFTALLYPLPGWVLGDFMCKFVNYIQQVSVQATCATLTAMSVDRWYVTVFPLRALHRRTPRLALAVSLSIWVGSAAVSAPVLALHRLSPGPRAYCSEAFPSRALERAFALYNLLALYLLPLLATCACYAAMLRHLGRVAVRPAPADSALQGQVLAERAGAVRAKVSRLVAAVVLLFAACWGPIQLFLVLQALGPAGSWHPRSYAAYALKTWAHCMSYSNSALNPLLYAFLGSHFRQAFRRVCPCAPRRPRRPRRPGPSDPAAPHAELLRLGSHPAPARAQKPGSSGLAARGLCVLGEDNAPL
Method in brief: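 CHO cells stably expressing human KISS1R were seeded at 15 000 cells/mL, cultured 24 h, then loaded with fluo-3 for 1 h at 37 °C in HBSS/HEPES (pH 7.4) with probenecid and FBS. Cells were washed in HBSS with 2.5 mM probenecid. Peptides came from 1 mM DMSO stocks diluted in buffer containing probenecid, 0.2% BSA and 0.1% CHAPS. Fluorescence was recorded on FLIPR for 3 min; peak counts over 0–180 s gave agonist activity.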

KiSS-1 receptor [2] = biological target: T2, KiSS-1 receptor (Rattus norvegicus, UniProt Q924U1); experiment: Agonist activity at rat KISS1R transfected in CHO cells assessed as intracellular calcium flux after 24 hrs by functional FLIPR assay; format: cell-based
T2 sequence (Q924U1 whole entry): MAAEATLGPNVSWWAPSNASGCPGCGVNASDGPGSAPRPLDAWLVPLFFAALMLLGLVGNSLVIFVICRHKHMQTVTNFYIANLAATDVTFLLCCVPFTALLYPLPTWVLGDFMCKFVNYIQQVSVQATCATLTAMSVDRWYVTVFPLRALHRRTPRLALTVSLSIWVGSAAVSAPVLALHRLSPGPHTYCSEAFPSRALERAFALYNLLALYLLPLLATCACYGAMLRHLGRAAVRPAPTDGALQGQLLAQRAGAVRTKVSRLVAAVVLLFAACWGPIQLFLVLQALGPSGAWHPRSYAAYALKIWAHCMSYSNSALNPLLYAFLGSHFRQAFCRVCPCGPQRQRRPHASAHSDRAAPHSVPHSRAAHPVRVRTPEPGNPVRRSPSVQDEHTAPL

KiSS-1 receptor [3] = biological target: T1, KiSS-1 receptor; experiment: Displacement of radioligand from human KISS1R transfected in CHO cells; format: cell-based
Method in brief: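 Binding used membrane fractions prepared from CHO cells expressing recombinant human KISS1R.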

KiSS-1 receptor [4] = biological target: T2, KiSS-1 receptor; experiment: Displacement of radioligand from rat KISS1R transfected in CHO cells; format: cell-based
[5] = Stability of the compound in aqueous solution (JP1) assessed as residual ratio at pH 1.2 up to 1 week by HPLC analysis relative to initial level; format: physicochemical
Method in brief: (§1)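 Peptides in aqueous solution at pH 1.2 (JP1, containing 10% acetonitrile), 3, 5 or 7 were kept in the dark at 37 °C for up to 2 weeks. Peptide remaining was quantified from HPLC peak area, with detection at 230–280 nm. The residual ratio (stability index) was expressed relative to the time-0 amount, taken as 100%.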

[6] = Stability of the compound in aqueous solution assessed as residual ratio at pH 3 up to 1 week by HPLC analysis relative to initial level; format: physicochemical; method in brief: as §1
[7] = Stability of the compound in aqueous solution assessed as residual ratio at pH 5 up to 1 week by HPLC analysis relative to initial level; format: physicochemical; method in brief: as §1
[8] = Stability of the compound in aqueous solution assessed as residual ratio at pH 7 up to 1 week by HPLC analysis relative to initial level; format: physicochemical; method in brief: as §1
[9] = Stability of the compound in aqueous solution (JP1) assessed as residual ratio at pH 1.2 up to 2 weeks by HPLC analysis relative to initial level; format: physicochemical; method in brief: as §1
[10] = Stability of the compound in aqueous solution assessed as residual ratio at pH 3 up to 2 weeks by HPLC analysis relative to initial level; format: physicochemical; method in brief: as §1
[11] = Stability of the compound in aqueous solution assessed as residual ratio at pH 5 up to 2 weeks by HPLC analysis relative to initial level; format: physicochemical; method in brief: as §1
[12] = Stability of the compound in aqueous solution assessed as residual ratio at pH 7 up to 2 weeks by HPLC analysis relative to initial level; format: physicochemical; method in brief: as §1
Rattus norvegicus [13] = experiment: Testosterone-suppressive activity in Crl:CD(SD) rat assessed as number of animal with plasma testosterone level below the limit of detection at 0.05 mol/hr, sc through osmotic pumps measured after 6 days by RIA; format: functional
Rattus norvegicus [14] = experiment: Testosterone-suppressive activity in Crl:CD(SD) rat assessed as number of animal with plasma testosterone level below the limit of detection at 0.03 mol/hr, sc through osmotic pumps measured after 6 days by RIA; format: functional
Rattus norvegicus [15] = experiment: Testosterone-suppressive activity in Crl:CD(SD) rat assessed as number of animal with plasma testosterone level below the limit of detection […], sc through osmotic pumps measured after 6 days by RIA; format: functional
[16] = AUC (0 to 24 hrs) in Sprague-Dawley rat at 1 mg/kg, iv after 24 hrs by LC-MS/MS analysis; format: ADME, organism-based; parameters: time < 24 hr, dose 1 mg/kg, route intravenous; details: plasma
Method in brief: (§2)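 Male Crl:CD(SD) rats (3 per group) got a single intravenous dose of 1 mg/kg. Blood was drawn at 5, 10, 15 and 30 min and at 1, 2, 4, 8 and 24 h. Plasma proteins were removed with 0.2% formic acid/methanol and acetonitrile, and the supernatant was treated with 0.4% formic acid. Peptide was quantified by LC-MS. Noncompartmental parameters were derived per rat, reported as mean ± SD (n = 3).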

[17] = Mean residence time in Sprague-Dawley rat at 1 mg/kg, iv after 24 hrs by LC-MS/MS analysis; format: ADME, organism-based; parameters: dose 1 mg/kg, route intravenous; details: in vivo; method in brief: as §2
[18] = Volume of distribution at steady state in Sprague-Dawley rat at 1 mg/kg, iv after 24 hrs by LC-MS/MS analysis; format: ADME, organism-based; parameters: dose 1 mg/kg, route intravenous; details: in vivo, read-out: Vdss; method in brief: as §2
[19] = Total clearance in Sprague-Dawley rat at 1 mg/kg, iv after 24 hrs by LC-MS/MS analysis; format: ADME, organism-based; parameters: dose 1 mg/kg, route intravenous; details: in vivo; method in brief: as §2
[20] = Cmax in Sprague-Dawley rat at 1 mg/kg, sc after 24 hrs by LC-MS/MS analysis; format: ADME, organism-based; parameters: dose 1 mg/kg, route subcutaneous; details: in vivo
Method in brief: (§3)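 Single subcutaneous dose of 1 mg/kg in male Crl:CD(SD) rats, n = 3 per group. Blood was sampled from 5 min to 24 h (5, 10, 15, 30 min; 1, 2, 4, 8, 24 h). Plasma was deproteinized with formic acid/methanol and acetonitrile, and peptide levels were measured by LC-MS. Noncompartmental analysis per animal gave Cmax, Tmax, AUC0-24h, MRT and BA; values are mean ± SD (n = 3).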

[21] = Tmax in Sprague-Dawley rat at 1 mg/kg, sc after 24 hrs by LC-MS/MS analysis; format: ADME, organism-based; parameters: dose 1 mg/kg, route subcutaneous; details: in vivo; method in brief: as §3
[22] = AUC (0 to 24 hrs) in Sprague-Dawley rat at 1 mg/kg, sc after 24 hrs by LC-MS/MS analysis; format: ADME, organism-based; parameters: time < 24 hr, dose 1 mg/kg, route subcutaneous; details: plasma; method in brief: as §3
[23] = Mean residence time in Sprague-Dawley rat at 1 mg/kg, sc after 24 hrs by LC-MS/MS analysis; format: ADME, organism-based; parameters: dose 1 mg/kg, route subcutaneous; details: in vivo; method in brief: as §3
[24] = Bioavailability in Sprague-Dawley rat at 1 mg/kg, sc after 24 hrs by LC-MS/MS analysis; format: ADME, organism-based; details: in vivo; method in brief: as §3
Rattus norvegicus [25] = experiment: Testosterone-suppressive activity in Crl:CD(SD) rat assessed as plasma testosterone level below the limit of detection at 10 to 100 pmol/hr, sc continuous administration through osmotic pumps measured up to 1 week by RIA; format: functional, organism-based
Method in brief: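 Peptide in 50% DMSO was diluted in distilled water to 10, 30 or 100 μM pump solutions, giving 10–100 pmol/h by subcutaneous ALZET osmotic pump in male Crl:CD(SD) rats (n = 5). Vehicle served as control. Plasma testosterone was measured by RIA after 1 or 4 weeks, with values below 0.04 ng/mL set to 0.04. Results are mean ± SD of five rats, tested by one-tailed Shirley–Williams test versus vehicle.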

[26] = C5min in Sprague-Dawley rat at 1 mg/kg, iv after 5 mins by LC-MS/MS analysis; details: in vivo, read-out: Cmin
Rattus norvegicus [27] = experiment: Stimulation of LH release in Crl:CD(SD) rat assessed as LH AUC (0 to 4 hrs) at 0.01 to 1 nmol/kg, sc single dose relative to metastin; format: functional
Rattus norvegicus [28] = experiment: Stimulation of testosterone release in Crl:CD(SD) rat assessed as testosterone AUC (0 to 4 hrs) at 0.01 to 1 nmol/kg, sc single dose; format: functional, organism-based
Rattus norvegicus [29] = species on record: Rattus norvegicus; experiment: Toxicity in rat; format: organism-based; details: in vivo
Canis familiaris = species on record: Canis familiaris; experiment: Toxicity in dog; format: organism-based, Canis lupus familiaris; details: in vivo

Question: What does the source list for `CNC(=N)NCCC[C@H](NC(=O)[C@H](CC(C)C)NC(=O)NNC(=O)[C@H](Cc1ccccc1)NC(=O)[C@@H](NC(=O)[C@H](CC(N)=O)NC(=O)[C@@H](Cc1c[nH]c2ccccc12)NC(=O)[C@@H](Cc1ccc(O)cc1)NC(C)=O)[C@@H](C)O)C(=O)N[C@@H](Cc1ccccc1)C(N)=O`?
Answer: EC50 (KiSS-1 receptor [1]): 940 pM; EC50 (KiSS-1 receptor [2]): 3900 pM; Ki (KiSS-1 receptor [3]): 38 pM; Ki (KiSS-1 receptor [4]): 87 pM; remaining at 168 h [5]: 50.6%; remaining at 168 h [6]: 97.5%; remaining at 168 h [7]: 98.1%; remaining at 168 h [8]: 84.5%; remaining at 336 h [9]: 22.3%; remaining at 336 h [10]: 95%; remaining at 336 h [11]: 96.3%; remaining at 336 h [12]: 67.6%; Activity (Rattus norvegicus [13]): 5%; Activity (Rattus norvegicus [14]): 4%; Activity (Rattus norvegicus [15]): 0 animals; AUC(0-t) at 24 h [16]: 497 ng·h/mL; MRT [17]: 26.4 min; Vd [18]: 0.896 L/kg; clearance [19]: 34.5 mL/min/kg; Cmax [20]: 114 ng/mL; Tmax [21]: 25.2 min; AUC(0-t) at 24 h [22]: 144 ng·h/mL; MRT [23]: 52.8 min; bioavailability [24]: 28.9%; inhibition (Rattus norvegicus [25]): Active; concentration at 5 min [26]: 1450 ng/mL

Question: Which EC50 (KiSS-1 receptor [1]) does the source give for `CNC(=N)NCCC[C@H](NC(=O)[C@H](CC(C)C)NC(=O)NNC(=O)[C@H](Cc1ccccc1)NC(=O)[C@@H](NC(=O)[C@H](CC(N)=O)NC(=O)[C@@H](Cc1c[nH]c2ccccc12)NC(=O)[C@@H](Cc1ccc(O)cc1)NC(C)=O)[C@@H](C)O)C(=O)N[C@@H](Cc1c[nH]c2ccccc12)C(N)=O` (Ac-[dY][dW]NTF[azaGly]L[Arg(Me)]W-NH2) here?
Answer: 330 pM

Question: What about the EC50 (KiSS-1 receptor [2]) of the same compound?
Answer: 1300 pM

Question: And the Ki (KiSS-1 receptor [3])?
Answer: 36 pM

Question: And the Ki (KiSS-1 receptor [4])?
Answer: 69 pM

Question: What about the remaining at 168 h [5] of the same compound?
Answer: 55.6%

Question: And the remaining at 168 h [6]?
Answer: 97.7%

Question: And the remaining at 168 h [7]?
Answer: 95.9%

Question: And the remaining at 168 h [8]?
Answer: 79.7%

Question: And the remaining at 336 h [9]?
Answer: 28.8%

Question: And the remaining at 336 h [10]?
Answer: 95.6%

Question: And the remaining at 336 h [11]?
Answer: 93.6%

Question: And the remaining at 336 h [12]?
Answer: 66.4%

Question: What about the Activity (Rattus norvegicus [13]) of the same compound?
Answer: 5%

Question: What about the Activity (Rattus norvegicus [14]) of the same compound?
Answer: 4%

Question: And the Activity (Rattus norvegicus [15])?
Answer: 0 animals

Question: And the AUC(0-t) at 24 h [16]?
Answer: 1220 ng·h/mL

Question: What about the MRT [17] of the same compound?
Answer: 41.4 min

Question: And the Vd [18]?
Answer: 0.562 L/kg

Question: What about the clearance [19] of the same compound?
Answer: 13.7 mL/min/kg

Question: What about the Cmax [20] of the same compound?
Answer: 100 ng/mL

Question: What about the Tmax [21] of the same compound?
Answer: 11.4 min

Question: What about the AUC(0-t) at 24 h [22] of the same compound?
Answer: 115 ng·h/mL

Question: What about the MRT [23] of the same compound?
Answer: 51.6 min

Question: What about the bioavailability [24] of the same compound?
Answer: 9.4%

Question: And the inhibition (Rattus norvegicus [25])?
Answer: Active

Question: What about the “fold change (FC)” value (Rattus norvegicus [27]) of the same compound?
Answer: 100

Question: What about the Activity (Rattus norvegicus [28]) of the same compound?
Answer: Active

Question: What about the Activity (Rattus norvegicus [29]) of the same compound?
Answer: Non-toxic

Question: What about the Activity (Canis familiaris) of the same compound?
Answer: Non-toxic

Question: What about the concentration at 5 min [26] of the same compound?
Answer: 2510 ng/mL
